The values below come from ChEMBL document CHEMBL1137213, “New substituted piperazines as ligands for melanocortin receptors. Correlation to the X-ray structure of "THIQ"” (J Med Chem, 2004).

The term Ki denotes the equilibrium dissociation constant of an inhibitor or competing ligand from its target.

Test [1] has as its target Melanocyte-stimulating hormone receptor (Homo sapiens, UniProt Q01726). Kind of test: Binding affinity towards Melanocortin 1 receptor using [125I]NDP-MSH. Put shortly:
(§1)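 Human MC1, MC3, MC4 or MC5 receptor expressed in Sf9 cells by recombinant virus infection for 72 h; membranes prepared from these cells. Membranes (10 µg protein/100 µL) incubated with [125I]NDP-MSH and competing unlabeled ligand in 20 mM K-Hepes pH 7.4, 5 mM NaCl, 1 mM CaCl2, 0.5 mM MgCl2, 0.5 mg/mL BSA for 3 h at 25 °C. Ended by filtration through glass-fiber filters. Nonspecific binding set with 3 µM NDP-MSH.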

In test [2] the target is Melanocortin receptor 4 (Homo sapiens, UniProt P32245). Kind of test: Binding affinity towards Melanocortin 4 receptor using [125I]NDP-MSH. Put shortly: as §1
Melanocortin receptor 4, sequence (P32245 whole entry): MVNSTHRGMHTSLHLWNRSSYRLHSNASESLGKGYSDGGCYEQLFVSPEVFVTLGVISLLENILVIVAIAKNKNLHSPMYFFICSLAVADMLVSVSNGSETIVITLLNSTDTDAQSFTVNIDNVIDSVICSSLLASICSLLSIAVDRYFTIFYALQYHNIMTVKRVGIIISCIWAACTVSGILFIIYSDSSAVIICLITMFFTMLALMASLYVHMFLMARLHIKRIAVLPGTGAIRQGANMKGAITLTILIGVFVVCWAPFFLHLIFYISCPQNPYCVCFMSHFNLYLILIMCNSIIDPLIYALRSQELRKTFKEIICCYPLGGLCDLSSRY
Test [3] deals with Melanocortin receptor 3 (Homo sapiens, UniProt P41968). Kind of test: Binding affinity towards Melanocortin 3 receptor using [125I]NDP-MSH. Put shortly: as §1
Melanocortin receptor 3, sequence (P41968 whole entry): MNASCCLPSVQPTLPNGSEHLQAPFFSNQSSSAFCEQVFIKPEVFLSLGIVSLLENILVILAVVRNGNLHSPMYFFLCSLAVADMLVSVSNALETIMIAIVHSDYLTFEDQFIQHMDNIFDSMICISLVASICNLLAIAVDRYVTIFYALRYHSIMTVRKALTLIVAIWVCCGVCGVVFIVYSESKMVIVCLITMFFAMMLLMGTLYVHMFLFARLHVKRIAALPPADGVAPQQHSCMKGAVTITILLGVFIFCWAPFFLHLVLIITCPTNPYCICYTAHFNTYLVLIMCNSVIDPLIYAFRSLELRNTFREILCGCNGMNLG
For test [4], the target named is Melanocortin receptor 5 (Homo sapiens, UniProt P33032). Kind of test: Binding affinity towards Melanocortin 5 receptor using [125I]NDP-MSH. In short, it runs like this:
as §1

Melanocortin receptor 5, sequence (P33032 whole entry): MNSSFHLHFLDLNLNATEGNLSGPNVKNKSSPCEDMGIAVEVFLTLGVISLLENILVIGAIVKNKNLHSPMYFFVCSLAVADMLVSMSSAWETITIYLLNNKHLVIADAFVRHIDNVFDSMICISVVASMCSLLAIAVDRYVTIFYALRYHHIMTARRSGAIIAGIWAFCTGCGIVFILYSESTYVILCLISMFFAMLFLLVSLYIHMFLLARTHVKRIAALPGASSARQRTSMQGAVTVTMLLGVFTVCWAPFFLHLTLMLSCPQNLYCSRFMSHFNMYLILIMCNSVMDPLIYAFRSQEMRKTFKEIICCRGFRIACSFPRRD
Melanocyte-stimulating hormone receptor, sequence (Q01726 whole entry): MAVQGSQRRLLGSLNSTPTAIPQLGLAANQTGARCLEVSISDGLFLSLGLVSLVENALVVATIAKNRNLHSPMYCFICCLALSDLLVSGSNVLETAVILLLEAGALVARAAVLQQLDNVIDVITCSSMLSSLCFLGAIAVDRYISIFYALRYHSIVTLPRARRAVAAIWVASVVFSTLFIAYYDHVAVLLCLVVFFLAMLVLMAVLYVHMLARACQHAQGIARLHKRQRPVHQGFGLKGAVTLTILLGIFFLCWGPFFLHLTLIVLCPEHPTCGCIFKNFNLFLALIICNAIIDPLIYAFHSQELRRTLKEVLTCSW

Take `O=C(N[C@H](Cc1ccc(Cl)cc1)C(=O)N1CCN(C2(Cn3cncn3)CCCC2)CC1)C1Cc2ccccc2CN1` (stereo partly specified): the Ki was determined as 0.53 µM in test [1], 1.5 µM in test [2], 8.8 µM in test [3] and 18 µM in test [4].

Consider `O=C(N[C@H](Cc1ccc(Cl)cc1)C(=O)N1CCN(c2ccccc2)CC1)C1Cc2ccccc2CN1` (stereo partly specified), for which the Ki is 13 µM in test [1], 30 µM in test [2], 15 µM in test [3] and 17 µM in test [4].

`O=C(N[C@H](Cc1ccc(Cl)cc1)C(=O)N1CCN(C2CCCCC2Cn2cncn2)CC1)C1Cc2ccccc2CN1` (stereo partly specified): the Ki worked out at 2 µM in test [1], 0.39 µM in test [2], 5.2 µM in test [3] and 16 µM in test [4].

For the molecule `O=C(N[C@H](Cc1ccc(Cl)cc1)C(=O)N1CCC(Cn2cncn2)(C2CCCCC2)CC1)[C@H]1Cc2ccccc2CN1`, in test [4], the inhibition constant Ki worked out at 5 µM.

As for `O=C(N[C@H](Cc1ccc(Cl)cc1)C(=O)N1CCN(C2CCCCC2)CC1)C1Cc2ccccc2CN1` (stereo partly specified), the Ki in test [1] came to 11 µM; in test [2], 1.4 µM; in test [3], 6.8 µM; in test [4] it was 8.2 µM.

As for `O=C(N[C@H](Cc1ccc(Cl)cc1)C(=O)N1CC[N+]([O-])(c2ccccc2)CC1)C1Cc2ccccc2CN1` (stereo partly specified), the inhibition constant Ki in test [1] amounted to 36 µM; in test [2], 169 µM; in test [3] it was 35 µM; in test [4], 94 µM.

With `O=C(N[C@H](Cc1ccc(Cl)cc1)C(=O)N1CCN([C@H]2CCCC[C@@H]2n2cncn2)CC1)C1Cc2ccccc2CN1` (stereo partly specified), the Ki in test [1] is 2.2 µM; in test [2] it was 0.86 µM; in test [3], 6.5 µM; in test [4] it was 17 µM.

Take `O=C(N[C@H](Cc1ccc(Cl)cc1)C(=O)N1CC[N+]([O-])(C2CCCCC2)CC1)C1Cc2ccccc2CN1` (stereo partly specified): the inhibition constant Ki is 152 µM in test [1], 57 µM in test [2], 114 µM in test [3] and 102 µM in test [4].

Regarding `O=C(N[C@H](Cc1ccc(Cl)cc1)C(=O)N1CCN([C@@H]2CCCC[C@H]2n2cncn2)CC1)C1Cc2ccccc2CN1` (stereo partly specified), the Ki in test [1] was determined as 2 µM; in test [3] it was 4.4 µM; in test [4], 9.8 µM.

Regarding `O=C(N[C@H](Cc1ccc(Cl)cc1)C(=O)N1CCN(C2(Cn3cncn3)CCCCC2)CC1)C1Cc2ccccc2CN1` (stereo partly specified), the Ki was 3.2 µM in test [1], 1 µM in test [2], 5.6 µM in test [3] and 14 µM in test [4].
